PGC1a acetyl up = compounds raising PGC1a acetylation signal, primary screen, PGC1a modulator project, cell-based, U2OS, AlphaScreen, signal-increasing mode | activation, % at 15.6 µM | 0.21% of 350,000 active | AID 651723, 2012 | overnight;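 active = every replicate reaching activation of at least 50%, whatever the mean replicate activation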;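 note: hits raise the AlphaScreen acetylation signal above neutral controls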
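System – flag-PGC1a/GCN5 U2OS cells · Quantity – 7000 U2OS cells per well · Signal – AlphaScreen proximity luminescence, anti-acetyl-lysine antibody · Schedule – overnight compound treatment, 37 °C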
* marks the source's active call; other numbers are inactive results. These entries were drawn from the full list.

SMILES | PGC1a acetyl up
Cc1ccc(NC(=S)c2ccncc2)cc1 | 66.3*
C[C@@H]1CCCCO[C@H](CN(C)C(=O)NC2CCCCC2)[C@@H](C)CN([C@@H](C)CO)C(=O)c2cc(NC(=O)NC3CCCCC3)ccc2O1 | -44.8
CC(C)(C)c1ccc(NC(=O)N2CCN(c3ccc([N+](=O)[O-])cn3)CC2)cc1 | 191.5*
COc1ccc(-c2cnc3c(c2)C(=O)N([C@H](C)CO)C[C@@H](C)[C@@H](CN(C)C(=O)Nc2c(C)noc2C)O3)cc1 | -43.5
O=C(Nc1ccc(F)cc1)N1C[C@@H]2N[C@H](C1)C2c1ccc(/C=C/c2ccccc2)cc1 (stereo not given in full) | 58.8*
O=C(N/N=C/c1cccc([N+](=O)[O-])c1)C1COc2ccccc2O1 (stereo not given) | 188.4*
CC1OC(CC(=O)O)CC2=C1C(=O)c1c(O)cccc1C2=O (stereo not given) | -74.8
C[C@H](CO)N1C[C@H](C)[C@@H](CN(C)Cc2cccnc2)Oc2cc(C#CC3CCCCC3)ccc2S1(=O)=O | -49.4
Oc1ccc(Nc2nnc(-c3ccc(O)cc3)c3ccccc23)cc1 | 63.4*
Cc1ccc(NC2=C([N+](=O)[O-])CS(=O)(=O)C2)cc1 | 217.5*
CN1CCN(C(=O)CSc2nc(-c3cccs3)cc(-c3cccs3)c2C#N)CC1 | 60.9*
COCCNC(=O)CN1CCC(NC(=O)C(C)(C)C)CC1 | -44.6
COc1ccc(C(NC(=O)c2c(F)c(F)c(F)c(F)c2F)c2ccccc2)cc1 (stereo not given) | -84.6
COCCOc1ccc(C(F)(F)F)cc1NC(=O)CN1C(=O)NC2(CCCc3ccccc32)C1=O (stereo not given) | -54.6
COc1cccc(-c2csc(N3CCN(C(=S)Nc4ccccc4Cl)CC3)n2)c1 | 66.7*
CC(C)n1c(=S)[nH]c2cc(Cl)ccc21 | -69.1
Cc1ccc(Nc2nc(-c3c(C)nc4ncccn34)cs2)cc1 | 79.6*
O=C(Nc1cccc2[nH]ncc12)c1ccc(F)cc1 | -41.7
CC(c1ccccc1)N1C(=O)NC(NC(=O)c2cccnc2)(C(F)(F)F)C1=O (stereo not given) | 74.3*
O=C(Nc1ccc(OC(=O)c2ccccc2)c(-c2nc3ccccc3s2)c1)c1ccccc1 | 105.7*
COc1cc(OC)cc(C(=O)N[C@H](C(=O)OCC(=O)NC(=O)NC(C)(C)C)C(C)C)c1 | -43.5
Cc1nn(CC(=O)Nc2ccc(C(C)C)cc2)c(C)c1[N+](=O)[O-] | -43.2
N#Cc1c(-c2ccccc2)c(-c2ccccc2)nn(CC(=O)NNC(=O)Nc2ccc(Cl)cc2)c1=O | -40.0
CC(C)(C)NS(=O)(=O)c1ccc(-c2csnn2)s1 | -60.6
COCCCNC(=O)c1ccc(CSCc2ccc(C)cc2)o1 | -46.1
SMILES | PGC1a acetyl up
Clc1ccccc1OCCCCN1CCCC1 | -42.0
CC(C)(C)NC(=O)Cn1nnc(-c2ccccc2NC(=O)c2ccco2)n1 | -44.4
CC1CC(C)(C)CC(=O)C1C(=O)c1ccccc1 (stereo not given) | -48.7
COc1ccc(C(=O)/C(=C\c2ccco2)N2C=CC=CC2=C(C#N)C#N)cc1 | -71.3
FC(F)(F)c1ccc(Cl)c(-n2c(-c3cc(-c4ccco4)[nH]n3)n[nH]c2=S)c1 | -43.5
C=CC(=O)NC(C)(C)Cc1ccccc1 | -44.0
Cc1ccc(Nc2nc(C)cc(C)c2C(N)=O)c(C)c1 | -40.5
COC(=O)C1=C(N)OC2=C(C(=O)CC(C)(C)C2)C1c1cccs1 (stereo not given) | 56.9*
CCOc1ccc2c(c1)C(C)=CC(C)(C)N2S(=O)(=O)c1ccc(C)cc1 | 64.1*
Oc1ccc(C=Nc2ccc(N3CCOCC3)cc2)c(O)c1 | -64.2
Nc1nc(SCC(=O)Nc2ccccc2Sc2ccc(Cl)cc2)n[nH]1 | 89.2*
CCOC(=O)C1(N(CC)CC)Sc2cc(C)ccc2NC1=O (stereo not given) | 83.9*
Cc1ccc(NC2=C(Cl)C(=O)c3ccccc3C2=O)cc1 | -53.2
Cc1cc(S(=O)(=O)c2ccc([N+](=O)[O-])cn2)ccc1Br | 135.3*
CCOc1ccc(N(CC(=O)Nc2ccccc2OC)S(=O)(=O)c2ccccc2)cc1 | -87.5
Cc1ccc(S(=O)(=O)Nc2ccccc2C(=O)NCc2cccnc2)cc1 | -91.4
O=C1C=CC(=O)c2c(O)c(N3CCN(CCO)CC3)c(Cl)c(O)c21 | -50.5
CN(C)c1ccc(/C=C/c2ccc3c4ccccc4ccc3[n+]2-c2ccccc2)cc1 | -43.5
O=C(N/N=C\c1ccc([N+](=O)[O-])o1)C1COc2ccccc2O1 (stereo not given) | 117.0*
CCNC(=S)N1C2CCC1CC(NC(=O)NC1CCCCC1)C2 (stereo not given) | -48.2
Cc1cc(NS(=O)(=O)c2ccc(NC(=O)COc3c(C)cc(Br)cc3C)cc2)no1 | -84.6
C[C@H](CO)N1C[C@H](C)[C@H](CN(C)S(C)(=O)=O)Oc2ncc(-c3cc4ccccc4o3)cc2C1=O | -46.9
Cc1noc(C)c1NC(=O)Nc1cccc2c1O[C@H](CN(C)Cc1ccc(Oc3ccccc3)cc1)[C@H](C)CN([C@@H](C)CO)C2=O | -99.9
Fc1ccc(CNC(=S)NCc2ccc(F)cc2)cc1 | -87.1
CC1CCCN(Cc2c(O)ccc3c4c(c(=O)oc23)CCCC4)C1 (stereo not given) | -49.4
SMILES | PGC1a acetyl up
Cc1c(Cl)c([N+](=O)[O-])nn1CC(=O)NCc1cccnc1 | -41.8
COc1ccccc1C(=O)Nc1ccc2c(c1)nc(CCNC(=O)c1ccco1)n2C | 115.1*
COCCCn1[nH]c2c3c(ccc2c1=O)C(=O)c1ccccc1C3=O | -45.5
O=C(Cc1cccnc1)N1CC(=O)N2[C@H](CO)[C@@H](c3ccc(C#CC4CCCCC4)cc3)[C@H]2C1 | -50.5
C[C@@H]1CN([C@H](C)CO)C(=O)CCCn2nncc2CO[C@H]1CN(C)C(=O)Nc1cccc(F)c1 | -56.8
CCS(=O)(=O)Nc1ccc2c(c1)C(=O)N(C)C[C@@H](OC)[C@H](C)CN(Cc1ccccn1)[C@@H](C)CO2 | -44.4
CSc1nn(-c2ccc(C(=O)OC(C(=O)NC(N)=O)C(C)C)cc2)c(=S)s1 (stereo not given) | -44.9
CS(=O)(=O)c1ncc(Cl)c(C(=O)Nc2ccc(N3CCOCC3)cc2)n1 | 80.9*
S=c1[nH]nc(-c2ccco2)n1/N=C/C(Cl)=C/c1ccccc1 | 65.2*
CNC[C@H]1Oc2ccc(NC(=O)CCN3CCOCC3)cc2C(=O)N([C@H](C)CO)C[C@H]1C | -42.2
CCc1c(C)nc(SCC(=O)Nc2ccc3c(c2)OCCO3)[nH]c1=O | -46.0
COc1ccc2c(c1)c(CC(=O)OCC(N)=O)c(C)n2C(=O)c1ccc(Cl)cc1 | -45.3
CCCNC(=O)Nc1ccc2c(c1)C(=O)N(C)C[C@H](OC)[C@H](C)CN(CC1CCCC1)[C@@H](C)CO2 | -43.9
